Test results published in ChEMBL document CHEMBL1146021, “Calcium channel antagonists discovered by a multidisciplinary approach” (J Med Chem, 2006).
Active and inactive are the calls of the source.

Assays:
Cavia porcellus [1] = species: Cavia porcellus; experiment: Vasorelaxant activity assessed as inhibition of calcium-induced contraction of potassium ion-depolarized guinea pig aortic strips at 100 uM; type: functional, Aorta; set-up: scale not given: the % may be the effect or the level left
Method in brief: (§1)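 Helicoidal guinea-pig aortic strips in aerated PSS at 35 °C, contracted with 80 mM KCl (K+ substituted for Na+). At plateau (about 45 min), compounds added cumulatively at 0.1-500 μM in DMSO vehicle. Relaxation measured isometrically. IC50 by Probit analysis, n = 6-8.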

Cavia porcellus [2] = species: Cavia porcellus; experiment: Negative inotropic activity in guinea pig left atrium at 100 uM; type: functional, Cardiac atrium; conditions: in the assay text read “50 uM” for “100 uM”
Method in brief: (§2)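 Guinea-pig left atria driven at 1 Hz (0.6-0.8 ms pulses, about 50% threshold voltage) in PSS, 35 °C, pH 7.4, 95% O2/5% CO2. Isometric tension recorded. Cumulative concentrations 0.01-100 μM in DMSO (≤0.3%), each to steady state. Percent decrease in developed tension, n = 4-6. EC50 by Probit analysis.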

Cavia porcellus [3] = species: Cavia porcellus; experiment: Negative chronotropic activity in guinea pig right atrium at 10 uM; type: functional, Cardiac atrium
Method in brief: (§3)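 Spontaneously beating guinea-pig right atria in PSS, 35 °C, pH 7.4, 95% O2/5% CO2. Cumulative concentrations 0.01-100 μM in DMSO (≤0.3% in bath), each to steady state. Rate decrease taken as percent of control (pretreatment 170-195 beats/min), n = 6-8. EC30 by Probit analysis.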

Cavia porcellus [4] = species: Cavia porcellus; experiment: Negative inotropic activity in guinea pig left atrium; type: functional; conditions: Cardiac atrium; method in brief: as §2
Cavia porcellus [5] = species: Cavia porcellus; experiment: Negative chronotropic activity in guinea pig right atrium at 100 uM; type: functional, Cardiac atrium; conditions: in the assay text read “50 uM” for “100 uM”; method in brief: as §3
Cavia porcellus [6] = species: Cavia porcellus; experiment: Vasorelaxant activity assessed as inhibition of calcium-induced contraction of potassium ion-depolarized guinea pig aortic strips at 50 uM; type: functional, Aorta; set-up: scale not given: the % may be the effect or the level left; method in brief: as §1
Cavia porcellus [7] = species: Cavia porcellus; experiment: Negative inotropic activity in guinea pig left atrium at 50 uM; type: functional, Cardiac atrium; method in brief: as §2
Cavia porcellus [8] = species: Cavia porcellus; experiment: Negative chronotropic activity in guinea pig right atrium at 50 uM; type: functional, Cardiac atrium; method in brief: as §3
Cavia porcellus [9] = species: Cavia porcellus; experiment: Antagonist activity against calcium channel assessed as inhibition of calcium-induced contraction of potassium ion-depolarized guinea pig ileum longitudinal smooth muscle; type: functional
Method in brief: (§4)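 Guinea-pig ileum longitudinal smooth muscle segments (2 cm) held at 300-400 mg resting tension, 37 °C, in oxygenated (100% O2) Hepes-buffered PSS at pH 7.4. Isometric contraction recorded. Inhibition expressed as percentage of control. Probit log concentration–response analysis, n = 6-8.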

Cavia porcellus [10] = species: Cavia porcellus; experiment: Negative chronotropic activity in guinea pig right atrium; type: functional; conditions: Cardiac atrium; method in brief: as §3
Cavia porcellus [11] = species: Cavia porcellus; experiment: Antagonist activity against calcium channel assessed as inhibition of calcium-induced contraction of potassium ion-depolarized guinea pig ileum longitudinal smooth muscle at 50 uM; type: functional; set-up: scale not given: the % may be the effect or the level left; method in brief: as §4
Cavia porcellus [12] = species: Cavia porcellus; experiment: Cardiac activity in guinea pig heart measured as decrease in heart rate at 1 uM by ECG relative to control; type: functional; set-up: scale not given: the % may be the effect or the level left
Method in brief: (§5)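 Langendorff-perfused isolated hearts from female guinea-pigs (300-400 g). Compounds given cumulatively at 0.001-1 μM, each step held to steady state (about 30 min). Read-outs: surface ECG (PR interval, heart rate), intraventricular balloon +(dP/dt)max and coronary perfusion pressure. Results given as percent change from basal at 1 μM, mean ± SEM.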

Cavia porcellus [13] = species: Cavia porcellus; experiment: Cardiac activity in guinea pig heart measured as decrease in left ventricular pressure at 1 uM relative to control; type: functional; set-up: scale not given: the % may be the effect or the level left; method in brief: as §5
[14] = molecular target: T1, Voltage-dependent L-type calcium channel subunit alpha-1C (Rattus norvegicus, UniProt P22002); experiment: Inhibition of [3H]diltiazem binding to Sprague-Dawley rat cardiomyocytes
Method in brief: (§6)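 Cardiomyocytes from male Sprague-Dawley rats, isolated by Langendorff perfusion and stored frozen (200 μg per tube). Incubated with 5 nM [3H]diltiazem and test ligand (0.1 nM-100 μM) in 50 mM Tris pH 7.4, 25 °C, 90 min. Bound ligand separated by filtration. Nonspecific binding with 100 μM diltiazem. Triplicates. pIC50 from sigmoidal fit; Ki by Cheng-Prusoff.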

Cavia porcellus [15] = species: Cavia porcellus; experiment: Negative inotropic activity in guinea pig left ventricular papillary muscle at 50 uM; type: functional, Muscle tissue
Cavia porcellus [16] = species: Cavia porcellus; experiment: Negative inotropic activity in guinea pig left ventricular papillary muscle; type: functional; conditions: Muscle tissue
Cavia porcellus [17] = species: Cavia porcellus; experiment: Cardiac activity in guinea pig heart measured as decrease in coronary perfusion pressure at 1 uM relative to control; type: functional; set-up: scale not given: the % may be the effect or the level left; method in brief: as §5
Cavia porcellus [18] = species: Cavia porcellus; experiment: Antagonist activity against calcium channel assessed as inhibition of carbachol-induced tonic contraction of guinea pig ileum longitudinal smooth muscle; type: functional
Method in brief: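 Guinea-pig ileum longitudinal smooth muscle segments (2 cm), 300-400 mg resting tension, 37 °C, oxygenated Hepes-buffered PSS at pH 7.4, equilibrated 1 h. Two control carbachol curves run 30 min apart. Test agent (10 μM) added 30 min before the carbachol curve. Isometric inhibition expressed as percent of control.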

Cavia porcellus [19] = species: Cavia porcellus; experiment: Cardiac activity in guinea pig heart measured as prolongation of atrioventricular conduction time at 1 uM relative to control; type: functional; method in brief: as §5
Cavia porcellus [20] = species: Cavia porcellus; experiment: Negative inotropic activity in guinea pig left atrium at 5 uM; type: functional, Cardiac atrium; method in brief: as §2
Cavia porcellus [21] = species: Cavia porcellus; experiment: Negative chronotropic activity in guinea pig right atrium at 5 uM; type: functional, Cardiac atrium; method in brief: as §3
Cavia porcellus [22] = species: Cavia porcellus; experiment: Antagonist activity against calcium channel assessed as inhibition of calcium-induced contraction of potassium ion-depolarized guinea pig ileum longitudinal smooth muscle at 100 uM; type: functional; set-up: scale not given: the % may be the effect or the level left; method in brief: as §4
[23] = molecular target: T1, Voltage-dependent L-type calcium channel subunit alpha-1C; experiment: Inhibition of [3H]diltiazem binding to Sprague-Dawley rat cardiomyocytes at 100 uM relative to control; conditions: read-out: Activity; method in brief: as §6
Cavia porcellus [24] = species: Cavia porcellus; experiment: Negative inotropic activity in guinea pig left ventricular papillary muscle at 1 uM; type: functional, Muscle tissue
Cavia porcellus [25] = species: Cavia porcellus; experiment: Negative inotropic activity in guinea pig left atrium at 1 uM; type: functional, Cardiac atrium; method in brief: as §2
Cavia porcellus [26] = species: Cavia porcellus; experiment: Vasorelaxant activity assessed as inhibition of calcium-induced contraction of potassium ion-depolarized guinea pig aortic strips at 500 uM; type: functional, Aorta; set-up: scale not given: the % may be the effect or the level left; method in brief: as §1
Cavia porcellus [27] = species: Cavia porcellus; experiment: Vasorelaxant activity assessed as inhibition of calcium-induced contraction of potassium ion-depolarized guinea pig aortic strips; type: functional; conditions: Aorta; method in brief: as §1
Cavia porcellus [28] = species: Cavia porcellus; experiment: Negative inotropic activity in guinea pig left ventricular papillary muscle at 10 uM; type: functional, Muscle tissue
Cavia porcellus [29] = species: Cavia porcellus; experiment: Antagonist activity against calcium channel assessed as inhibition of calcium-induced contraction of potassium ion-depolarized guinea pig ileum longitudinal smooth muscle at 500 uM; type: functional; set-up: scale not given: the % may be the effect or the level left; method in brief: as §4

T1 sequence (P22002 whole entry, the tested form may be a part): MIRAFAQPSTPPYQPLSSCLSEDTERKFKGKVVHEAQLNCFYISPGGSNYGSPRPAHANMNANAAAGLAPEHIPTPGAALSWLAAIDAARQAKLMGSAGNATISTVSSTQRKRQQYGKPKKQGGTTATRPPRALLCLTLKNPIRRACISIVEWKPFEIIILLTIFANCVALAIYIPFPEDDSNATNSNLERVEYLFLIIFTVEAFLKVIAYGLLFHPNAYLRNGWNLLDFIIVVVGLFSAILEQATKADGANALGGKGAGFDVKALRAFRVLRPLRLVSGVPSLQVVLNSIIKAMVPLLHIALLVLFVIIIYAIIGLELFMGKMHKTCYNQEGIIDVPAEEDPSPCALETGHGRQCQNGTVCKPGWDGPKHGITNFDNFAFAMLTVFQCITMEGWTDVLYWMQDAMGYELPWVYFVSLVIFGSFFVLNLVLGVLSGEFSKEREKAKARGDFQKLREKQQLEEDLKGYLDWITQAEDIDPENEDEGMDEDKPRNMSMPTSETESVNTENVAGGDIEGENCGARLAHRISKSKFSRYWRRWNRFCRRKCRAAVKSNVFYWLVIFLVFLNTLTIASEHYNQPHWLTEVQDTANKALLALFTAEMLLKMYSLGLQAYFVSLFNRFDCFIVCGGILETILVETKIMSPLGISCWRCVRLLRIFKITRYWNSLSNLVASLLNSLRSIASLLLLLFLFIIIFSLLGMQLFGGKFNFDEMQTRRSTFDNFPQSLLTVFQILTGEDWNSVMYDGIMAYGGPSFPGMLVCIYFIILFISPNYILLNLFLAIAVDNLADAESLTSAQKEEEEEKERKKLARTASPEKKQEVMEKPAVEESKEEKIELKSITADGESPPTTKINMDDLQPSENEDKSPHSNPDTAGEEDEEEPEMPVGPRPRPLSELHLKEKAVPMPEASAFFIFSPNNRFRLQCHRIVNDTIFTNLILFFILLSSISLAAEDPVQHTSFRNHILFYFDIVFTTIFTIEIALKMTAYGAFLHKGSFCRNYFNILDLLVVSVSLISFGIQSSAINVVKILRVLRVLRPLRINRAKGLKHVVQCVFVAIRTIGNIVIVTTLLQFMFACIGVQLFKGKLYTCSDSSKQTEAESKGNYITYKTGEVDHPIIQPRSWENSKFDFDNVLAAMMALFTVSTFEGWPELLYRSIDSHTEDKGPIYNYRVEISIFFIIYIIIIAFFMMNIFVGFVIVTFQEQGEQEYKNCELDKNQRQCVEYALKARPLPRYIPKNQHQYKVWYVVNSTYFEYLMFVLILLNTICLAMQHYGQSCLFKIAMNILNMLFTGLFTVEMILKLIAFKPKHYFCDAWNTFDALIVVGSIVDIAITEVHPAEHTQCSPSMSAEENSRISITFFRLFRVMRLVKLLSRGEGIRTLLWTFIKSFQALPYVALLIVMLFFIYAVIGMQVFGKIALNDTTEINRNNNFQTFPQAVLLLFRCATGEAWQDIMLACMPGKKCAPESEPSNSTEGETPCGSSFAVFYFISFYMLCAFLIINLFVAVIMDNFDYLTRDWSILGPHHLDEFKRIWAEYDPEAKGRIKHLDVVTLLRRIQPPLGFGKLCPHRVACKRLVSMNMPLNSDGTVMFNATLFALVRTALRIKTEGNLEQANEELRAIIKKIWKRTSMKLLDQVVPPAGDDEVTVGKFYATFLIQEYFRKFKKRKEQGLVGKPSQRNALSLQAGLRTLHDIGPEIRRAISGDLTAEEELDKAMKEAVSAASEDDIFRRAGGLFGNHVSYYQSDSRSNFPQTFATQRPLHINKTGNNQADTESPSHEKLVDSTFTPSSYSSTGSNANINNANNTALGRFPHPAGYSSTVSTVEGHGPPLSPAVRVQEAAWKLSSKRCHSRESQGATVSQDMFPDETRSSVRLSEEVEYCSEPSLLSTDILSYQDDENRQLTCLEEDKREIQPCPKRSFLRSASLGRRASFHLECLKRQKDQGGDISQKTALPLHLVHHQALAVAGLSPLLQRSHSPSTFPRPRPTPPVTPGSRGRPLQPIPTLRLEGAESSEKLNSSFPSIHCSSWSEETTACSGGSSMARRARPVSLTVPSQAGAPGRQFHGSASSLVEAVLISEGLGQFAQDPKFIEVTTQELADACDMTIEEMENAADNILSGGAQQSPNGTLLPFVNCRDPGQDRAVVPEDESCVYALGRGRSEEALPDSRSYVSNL

Work on `C=CCN(CC=C)S(=O)(=O)c1ccc(Cl)cc1` yielded an Activity (Cavia porcellus [1]) of 42%, an Activity (Cavia porcellus [2]) of 98% and an Activity (Cavia porcellus [3]) of 6%. It also gave an EC50 (Cavia porcellus [4]) of 1170 nM.
With `CC(C)(C)N(OC(=O)c1ccccc1)C(=O)C(F)(F)F` the Activity (Cavia porcellus [1]) was 10%, the Activity (Cavia porcellus [2]) was 52% and the Activity (Cavia porcellus [5]) was 7%. The EC50 (Cavia porcellus [4]) was 6130 nM.
For `CO/N=C/c1c(Sc2ccccc2C(=O)OC)nc2sccn12`, the EC50 (Cavia porcellus [4]) was 900 nM, the Activity (Cavia porcellus [6]) was 9% and the Activity (Cavia porcellus [7]) was 63%. The Activity (Cavia porcellus [8]) was 13%.
Compound `O=S(=O)(c1ccc(Cl)cc1)N(C1CCNCC1)C1CC1` has an EC50 (Cavia porcellus [9]) of 14200 nM, an EC30 (Cavia porcellus [10]) of 480 nM and an Activity (Cavia porcellus [1]) of 19%. The Activity (Cavia porcellus [11]) was 89%, the Activity (Cavia porcellus [12]) was 12% and the Activity (Cavia porcellus [13]) was 12%. It also gave a Ki [14] of 3020 nM, an Activity (Cavia porcellus [15]) of 78% and an EC50 (Cavia porcellus [4]) of 313 nM. It also gave an EC50 (Cavia porcellus [16]) of 10200 nM, an Activity (Cavia porcellus [17]) of 13% and an IC50 (Cavia porcellus [18]) of 34500 nM. The Activity (Cavia porcellus [7]) was 76%, the Activity (Cavia porcellus [8]) was 64% and the Activity (Cavia porcellus [19]) was “inactive”.
`CCN(c1ccccc1)S(=O)(=O)c1ccc(Cl)cc1` gave an Activity (Cavia porcellus [1]) of 46%, an Activity (Cavia porcellus [20]) of 90% and an Activity (Cavia porcellus [21]) of 7%. The EC50 (Cavia porcellus [4]) was 300 nM.
`COC(=O)c1c(-c2c(Cl)cccc2Cl)noc1C` showed an EC50 (Cavia porcellus [9]) of 6650 nM, an Activity (Cavia porcellus [12]) of 4% and an Activity (Cavia porcellus [13]) of 31%. It also gave an Activity (Cavia porcellus [22]) of 99%, an Activity (Cavia porcellus [3]) of 13% and an EC50 (Cavia porcellus [4]) of 920 nM. For the same compound, the EC50 (Cavia porcellus [16]) was 36 nM, the inhibition at 100 µM [23] was 59.6% and the Activity (Cavia porcellus [17]) was “inactive”. It also gave an IC50 (Cavia porcellus [18]) of 33700 nM, an Activity (Cavia porcellus [6]) of 30% and an Activity (Cavia porcellus [7]) of 84%. For the same compound, the Activity (Cavia porcellus [24]) was 87% and the Activity (Cavia porcellus [19]) was 14%.
For `CCO[C@@]1(c2ccc(Br)cc2)SC=C(C)n2c1noc2=O`, the Activity (Cavia porcellus [1]) was 7%, the Activity (Cavia porcellus [25]) was 47% and the Activity (Cavia porcellus [8]) was 15%.
`C=CCN(c1ccccc1)S(=O)(=O)c1ccc(Cl)cc1` was tested, and the Activity (Cavia porcellus [26]) was 54%, the Activity (Cavia porcellus [25]) was 73% and the Activity (Cavia porcellus [3]) was 5%. For the same compound, the EC50 (Cavia porcellus [4]) was 310 nM and the IC50 (Cavia porcellus [27]) was 17700 nM.
For `CC(=O)c1ccccc1N1C(=O)CSCC1=O`, the EC50 (Cavia porcellus [9]) was 124000 nM, the Activity (Cavia porcellus [12]) was 14% and the Activity (Cavia porcellus [13]) was 17%. The EC50 (Cavia porcellus [4]) was 400 nM, the EC50 (Cavia porcellus [16]) was 66 nM and the Activity (Cavia porcellus [17]) was 6%. The Activity (Cavia porcellus [18]) was “inactive”, the Activity (Cavia porcellus [6]) was 5% and the Activity (Cavia porcellus [7]) was 61%. The Activity (Cavia porcellus [28]) was 89%, the Activity (Cavia porcellus [29]) was 55% and the Activity (Cavia porcellus [8]) was 3%. For the same compound, the Activity (Cavia porcellus [19]) was 15%.
`Cc1snc(S(=O)(=O)Cc2c(F)cccc2Cl)c1C#N` gave an Activity (Cavia porcellus [1]) of 23%, an EC50 (Cavia porcellus [4]) of 2280 nM and an Activity (Cavia porcellus [7]) of 80%. It also gave an Activity (Cavia porcellus [8]) of 22%.
In the case of `C[C@H]1CC(=O)[C@](C)(CC(=O)c2ccc(Cl)cc2)C(=O)C1`, the Activity (Cavia porcellus [1]) is reported as 16%, the Activity (Cavia porcellus [3]) is reported as 2% and the EC50 (Cavia porcellus [4]) is reported as 7510 nM. For the same compound, the Activity (Cavia porcellus [7]) was 78%.
